Results from different studies.
Each line is one published result; the experiments were not run side by side.
Organism: Staphylococcus aureus
Read-out: microbial growth

O=[N+]([O-])c1ccc(/C=N/Nc2nc(Nc3ccccc3)nc(N3CCOCC3)n2)o1 — MIC: 29 µM
CCCCCCCC/C=C\CCCCCCCCNC(=O)CP(=O)(O)O — MIC (ATCC33591 MRSA; drug-resistant strain): 100 µg/mL
Cc1ccc2[nH]c3c(c2c1)CCCC3NCCc1ccc(O)cc1 (stereo not drawn) — MIC (broth dilution; VISA): 16 µg/mL
COc1cccc(-c2nc3ccc(C)cc3[nH]2)c1 — MIC (broth dilution; ATCC43300 MRSA; drug-resistant strain): 256 µg/mL
Cc1ccccc1-n1c(Cn2cnc3c(N)ncnc32)nc2cccc(C)c2c1=O — MIC (NCTC8325): > 30 µM
Cc1ccc2nc(-c3c4ccccc4cc4ccccc34)[nH]c2c1 — MIC (broth dilution; ATCC43300 MRSA; drug-resistant strain): 128 µg/mL
CN[C@H](CC(C)C)C(=O)N[C@H]1C(=O)N[C@@H](CC(N)=O)C(=O)N[C@H]2C(=O)N[C@H]3C(=O)N[C@H](C(=O)N[C@H](C(=O)O)c4cc(O)cc(O)c4-c4cc3ccc4O)[C@H](O)c3ccc(c(Cl)c3)Oc3cc2cc(c3O[C@@H]2O[C@H](CO)[C@@H](O)[C@H](O)[C@H]2O[C@H]2C[C@](C)(N)[C@H](O)[C@H](C)O2)Oc2ccc(cc2Cl)[C@H]1O — MIC (ATCC33591; drug-resistant strain): 1.56 µg/mL
c1ccc2c(-c3nc4ccccc4[nH]3)c3ccccc3cc2c1 — MIC (broth dilution; ATCC43300 MRSA; drug-resistant strain): 64 µg/mL
COC(=O)c1cc(-c2cccc(NC(=O)Nc3c(C)cccc3C)c2)on1 — MIC (broth dilution; ATCC29213): > 64 µg/mL
Cc1ccc2nc(-c3ccc([N+](=O)[O-])cc3)[nH]c2c1 — MIC (broth dilution; ATCC43300 MRSA; drug-resistant strain): 256 µg/mL
CN[C@H](CC(C)C)C(=O)N[C@H]1C(=O)N[C@@H](CC(N)=O)C(=O)N[C@H]2C(=O)N[C@H]3C(=O)N[C@H](C(=O)N[C@H](C(=O)O)c4cc(O)cc(O)c4-c4cc3ccc4O)[C@H](O)c3ccc(c(Cl)c3)Oc3cc2cc(c3O[C@@H]2O[C@H](CO)[C@@H](O)[C@H](O)[C@H]2O[C@H]2C[C@](C)(N)[C@H](O)[C@H](C)O2)Oc2ccc(cc2Cl)[C@H]1O — MIC (NEWMAN): 1 µg/mL
CCC(CC)c1cc(CCN2CCCN(Cc3ccc(C(F)(F)F)cc3)CC2)nc(-c2ccncc2)n1 — MIC (ATCCBAA41; drug-resistant strain, clinical isolate): 6 µg/mL
CO[C@H]1[C@H](O[C@H]([C@H]2O[C@@H](n3ccc(=O)[nH]c3=O)[C@H](O)[C@@H]2O)[C@H](NCCCNC(=O)[C@@H](NC(=O)[C@@H](NC(=O)N[C@H](C(=O)O)C(C)C)[C@@H]2CCN=C(N)N2)[C@@H](OC(=O)CCCCC(C)C)C(C)C)C(=O)O)O[C@H](CN)[C@H]1O — MIC (NEWMAN): > 32 µg/mL
C[C@H]1COc2c(N3CCN(C)CC3)c(F)cc3c(=O)c(C(=O)O)cn1c23 — MIC (broth dilution; ATCC29213): 0.125 µg/mL
Clc1ccc(-c2nc3ccccc3[nH]2)c(Cl)c1 — MIC (broth dilution; ATCC43300 MRSA; drug-resistant strain): 256 µg/mL
COC(=O)c1cc(-c2ccc(OC)c(NC(=O)Nc3ccc(Cl)c(Cl)c3)c2)on1 — MIC (broth dilution; ATCC29213): > 64 µg/mL
CC1(C)CC[C@]2(C(=O)O)CC[C@]3(C)C(=CC[C@@H]4[C@@]5(C)CC[C@H](O)C(C)(C)[C@@H]5CC[C@]43C)[C@@H]2C1 — MIC (ATCC25904): 256 µg/mL
COc1cc(C)c(Cc2cnc(N)nc2N)cc1OC — MIC (broth dilution): ~16.6 µM
COC(=O)c1cc(-c2cccc(NC(=S)Nc3ccc(F)c(Cl)c3)c2)on1 — MIC (broth dilution; ATCC29213): > 64 µg/mL
Cc1ccc2[nH]c3c(c2c1)CCCC3NCCc1ccc(Br)cc1 (stereo not drawn) — MIC (broth dilution; MRSA USA300): 4 µg/mL
CCCCCCC#Cc1cncc(-c2nnc(Sc3ccc([N+](=O)[O-])cc3[N+](=O)[O-])n2C)c1 — MIC (MRSA; drug-resistant strain): ≥ 20 µg/mL
CCCCCCCCCCCCCCCC(=O)NS(=O)(=O)Oc1ccc(OC)cc1 — MIC (ATCC33591 MRSA; drug-resistant strain): > 200 µg/mL
COC(=O)c1cccc(Oc2ccc(NC(=O)Nc3ccc(Cl)c(C(F)(F)F)c3)cc2)c1 — MIC (NCTC8325): 0.5 µM
O=[N+]([O-])c1ccc(-c2nc3ccccc3[nH]2)cc1 — MIC (broth dilution; ATCC43300 MRSA; drug-resistant strain): 256 µg/mL
CCCCCCCCCCCC(=O)CP(=O)(O)O — MIC (ATCC33591 MRSA; drug-resistant strain): 100 µg/mL
COC(=O)c1cc(-c2cccc(NC(=O)Nc3ccc(F)cc3)c2)on1 — MIC (broth dilution; ATCC29213): > 64 µg/mL
Cc1ccc2nc(-c3ccc(Cl)cc3)n(Cc3ccccc3)c2c1 — MIC (broth dilution; ATCC43300 MRSA; drug-resistant strain): 8 µg/mL
COC(=O)c1cc(-c2cccc(NC(=S)Nc3ccc(Cl)cc3)c2)on1 — MIC (broth dilution; ATCC29213): > 64 µg/mL
CC(c1ccc(Cl)c(Cl)c1)n1cnc2cc3c(cc21)CCC3 (stereo not drawn) — MIC: 3.1 to 6.3 µg/mL
CO/N=C(\C(=O)N[C@@H]1C(=O)N2C(C(=O)O)=C(CSc3nc(=O)c(=O)[nH]n3C)CS[C@H]12)c1csc(N)n1 — MIC (USA300): 64 µg/mL
CCCCCCCCCCCCCCCC(=O)NP(=O)(O)O — MIC (ATCC33591 MRSA; drug-resistant strain): 200 µg/mL
O=[N+]([O-])c1ccc(-c2nc3cc(F)ccc3[nH]2)o1 — MIC (broth dilution; ATCC700699 MRSA; drug-resistant strain): 4 µg/mL
COc1ccc(-c2nc3ccc(C)cc3[nH]2)cc1O — MIC (broth dilution; ATCC43300 MRSA; drug-resistant strain): 128 µg/mL
COC(=O)c1cc(-c2cccc(NC(=O)Nc3cc(Cl)ccc3Cl)c2)on1 — MIC (broth dilution; ATCC29213): > 64 µg/mL
Cn1cc(C2=C(c3cn(C4CCN(Cc5ccccn5)CC4)c4ccccc34)C(=O)NC2=O)c2ccccc21 — MIC (NCTC8325): > 30 µM
CC1C(=NOCc2cc(-c3ccc(Cl)cc3)no2)CC(c2ccccc2)OC1c1ccccc1 (stereo not drawn) — MIC (broth dilution; MTCC96; 24 h): 25 µg/mL
